From ChEMBL document CHEMBL1240354, “Efficacy of posaconazole against three clinical Aspergillus fumigatus isolates with mutations in the cyp51A gene” (Antimicrob Agents Chemother, 2010)
≈ marks a conversion by molar mass, not a printed value.

Legend:
[1] = test system: Aspergillus fumigatus; experiment: Antifungal activity against Aspergillus fumigatus isolate AZN 8196 harboring wild type Cyp51A protein by broth microdilution method; format: functional
In short: (§1)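 Broth microdilution followed CLSI M38A. Isolates were stored in 10% glycerol broth at −80°C and revived on Sabouraud dextrose agar with 0.02% chloramphenicol for 5 to 7 days at 35°C before testing.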

[2] = test system: Aspergillus fumigatus; experiment: Antifungal activity against Aspergillus fumigatus isolate V28-77 harboring M220I mutation in Cyp51A protein by broth microdilution method; format: functional; in short: as §1
[3] = test system: Aspergillus fumigatus; experiment: Antifungal activity against Aspergillus fumigatus isolate V52-35 harboring TR L98H mutation in Cyp51A protein by broth microdilution method; format: functional; in short: as §1
[4] = test system: Aspergillus fumigatus; experiment: Antifungal activity against Aspergillus fumigatus isolate V59-73 harboring G54W mutation in Cyp51A protein by broth microdilution method; format: functional; in short: as §1
[5] = AUC in CD1 mouse infected with wild type Aspergillus fumigatus at 1 mg/kg, po qd for 14 days measured after 24 hrs post last dose by HPLC analysis; format: ADME, organism-based; set-up: time < 24 hr, dose 1 mg/kg, route oral; conditions: plasma
In short: (§2)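 Female CD-1 mice (4-5 weeks, 20-22 g) were infected via the lateral tail vein with the wild-type isolate. Oral posaconazole was given once daily from 24 h. On treatment day 2, orbital blood was taken predose and 0.5-24 h postdose, 3 mice per time point. Plasma was assayed by HPLC-fluorescence. Cmax was observed directly. AUC0–24 used the log-linear trapezoidal rule, and CL = dose/AUC0–24.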

[6] = AUC in CD1 mouse infected with wild type Aspergillus fumigatus at 4 mg/kg, po qd for 14 days measured after 24 hrs post last dose by HPLC analysis; format: ADME, organism-based; set-up: time < 24 hr, dose 4 mg/kg, route oral; conditions: plasma; in short: as §2
[7] = AUC in CD1 mouse infected with wild type Aspergillus fumigatus at 16 mg/kg, po qd for 14 days measured after 24 hrs post last dose by HPLC analysis; format: ADME, organism-based; set-up: time < 24 hr, dose 16 mg/kg, route oral; conditions: plasma; in short: as §2
[8] = AUC in CD1 mouse infected with wild type Aspergillus fumigatus at 64 mg/kg, po qd for 14 days measured after 24 hrs post last dose by HPLC analysis; format: ADME, organism-based; set-up: time < 24 hr, dose 64 mg/kg, route oral; conditions: plasma; in short: as §2
[9] = test system: Mus musculus; experiment: Dose normalised AUC in CD1 mouse infected with wild type Aspergillus fumigatus at 1 mg/kg, po qd for 14 days measured after 24 hrs post last dose by HPLC analysis; format: ADME, organism-based; set-up: time < 24 hr, dose 1 mg/kg, route oral; conditions: in vivo; in short: as §2
[10] = test system: Mus musculus; experiment: Dose normalised AUC in CD1 mouse infected with wild type Aspergillus fumigatus at 4 mg/kg, po qd for 14 days measured after 24 hrs post last dose by HPLC analysis; format: ADME, organism-based; set-up: time < 24 hr, dose 4 mg/kg, route oral; conditions: in vivo; in short: as §2
[11] = test system: Mus musculus; experiment: Dose normalised AUC in CD1 mouse infected with wild type Aspergillus fumigatus at 16 mg/kg, po qd for 14 days measured after 24 hrs post last dose by HPLC analysis; format: ADME, organism-based; set-up: time < 24 hr, dose 16 mg/kg, route oral; conditions: in vivo; in short: as §2
[12] = test system: Mus musculus; experiment: Dose normalised AUC in CD1 mouse infected with wild type Aspergillus fumigatus at 64 mg/kg, po qd for 14 days measured after 24 hrs post last dose by HPLC analysis; format: ADME, organism-based; set-up: time < 24 hr, dose 64 mg/kg, route oral; conditions: in vivo; in short: as §2
[13] = Apparent oral clearance in CD1 mouse infected with wild type Aspergillus fumigatus at 1 mg/kg, po qd for 14 days measured after 24 hrs post last dose by HPLC analysis; format: ADME, organism-based; set-up: dose 1 mg/kg, route oral; conditions: in vivo; in short: as §2
[14] = Apparent oral clearance in CD1 mouse infected with wild type Aspergillus fumigatus at 4 mg/kg, po qd for 14 days measured after 24 hrs post last dose by HPLC analysis; format: ADME, organism-based; set-up: dose 4 mg/kg, route oral; conditions: in vivo; in short: as §2
[15] = Apparent oral clearance in CD1 mouse infected with wild type Aspergillus fumigatus at 16 mg/kg, po qd for 14 days measured after 24 hrs post last dose by HPLC analysis; format: ADME, organism-based; set-up: dose 16 mg/kg, route oral; conditions: in vivo; in short: as §2
[16] = Apparent oral clearance in CD1 mouse infected with wild type Aspergillus fumigatus at 64 mg/kg, po qd for 14 days measured after 24 hrs post last dose by HPLC analysis; format: ADME, organism-based; set-up: dose 64 mg/kg, route oral; conditions: in vivo; in short: as §2
[17] = Plasma concentration in CD1 mouse infected with wild type Aspergillus fumigatus at 1 mg/kg, […] by HPLC analysis; format: ADME, organism-based; set-up: dose 1 mg/kg, route oral; conditions: po
[18] = Plasma concentration in CD1 mouse infected with wild type Aspergillus fumigatus at 4 mg/kg, […] by HPLC analysis; format: ADME, organism-based; set-up: dose 4 mg/kg, route oral; conditions: po
[19] = Plasma concentration in CD1 mouse infected with wild type Aspergillus fumigatus at 16 mg/kg, […] by HPLC analysis; format: ADME, organism-based; set-up: dose 16 mg/kg, route oral; conditions: po
[20] = Plasma concentration in CD1 mouse infected with wild type Aspergillus fumigatus at 64 mg/kg, […] by HPLC analysis; format: ADME, organism-based; set-up: dose 64 mg/kg, route oral; conditions: po
[21] = Cmax in CD1 mouse infected with wild type Aspergillus fumigatus at 1 mg/kg, po qd for 14 days measured after 24 hrs post last dose by HPLC analysis; format: ADME, organism-based; set-up: dose 1 mg/kg, route oral; conditions: in vivo; in short: as §2
[22] = Cmax in CD1 mouse infected with wild type Aspergillus fumigatus at 4 mg/kg, po qd for 14 days measured after 24 hrs post last dose by HPLC analysis; format: ADME, organism-based; set-up: dose 4 mg/kg, route oral; conditions: in vivo; in short: as §2
[23] = Cmax in CD1 mouse infected with wild type Aspergillus fumigatus at 16 mg/kg, po qd for 14 days measured after 24 hrs post last dose by HPLC analysis; format: ADME, organism-based; set-up: dose 16 mg/kg, route oral; conditions: in vivo; in short: as §2
[24] = Cmax in CD1 mouse infected with wild type Aspergillus fumigatus at 64 mg/kg, po qd for 14 days measured after 24 hrs post last dose by HPLC analysis; format: ADME, organism-based; set-up: dose 64 mg/kg, route oral; conditions: in vivo; in short: as §2
[25] = Tmax in CD1 mouse infected with wild type Aspergillus fumigatus at 1 mg/kg, […] by HPLC analysis; format: ADME, organism-based; set-up: dose 1 mg/kg, route oral; conditions: in vivo, po
[26] = Tmax in CD1 mouse infected with wild type Aspergillus fumigatus at 4 mg/kg, […] by HPLC analysis; format: ADME, organism-based; set-up: dose 4 mg/kg, route oral; conditions: in vivo, po
[27] = Tmax in CD1 mouse infected with wild type Aspergillus fumigatus at 16 mg/kg, […] by HPLC analysis; format: ADME, organism-based; set-up: dose 16 mg/kg, route oral; conditions: in vivo, po
[28] = Tmax in CD1 mouse infected with wild type Aspergillus fumigatus at 64 mg/kg, […] by HPLC analysis; format: ADME, organism-based; set-up: dose 64 mg/kg, route oral; conditions: in vivo, po
[29] = test system: Aspergillus fumigatus; experiment: Ratio of AUC to MIC for wild type Aspergillus fumigatus infected in CD1 mouse; format: functional
In short: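 The ratio was calculated as AUC0–24 from the mouse PK study (oral posaconazole once daily, 1 to 64 mg/kg) divided by the CLSI M38A broth microdilution MIC.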

[30] = test system: Aspergillus fumigatus; experiment: Antifungal activity against wild type Aspergillus fumigatus infected in CD1 mouse assessed as increase in mouse survival rate administered orally qd for 14 days measured on day 15 post fungal infection; format: functional, organism-based
In short: (§3)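 Female CD-1 mice (4-5 weeks, 20-25 g, 11 per group) received an LD90 conidial inoculum of each isolate IV via the tail vein. Conidia were harvested in PBS/0.1% Tween 80, gauze-filtered and hemacytometer-counted. Posaconazole oral solution (1, 4, 16, 64 mg/kg) was given by gavage once daily for 14 days from 24 h post-infection; controls received saline. Survival was compared by log rank test, with survivors euthanized on day 15.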

[31] = test system: Aspergillus fumigatus; experiment: Antifungal activity against Aspergillus fumigatus isolate V52-35 harboring TR L98H mutation in Cyp51A protein infected in CD1 mouse assessed as increase in mouse survival rate administered orally qd for 14 days measured on day 15 post fungal infection; format: functional, organism-based; in short: as §3
[32] = test system: Aspergillus fumigatus; experiment: Antifungal activity against Aspergillus fumigatus isolate V28-77 harboring M220I mutation in Cyp51A protein infected in CD1 mouse assessed as increase in mouse survival rate administered orally qd for 14 days measured on day 15 post fungal infection; format: functional, organism-based; in short: as §3
[33] = test system: Aspergillus fumigatus; experiment: Antifungal activity against Aspergillus fumigatus isolate V59-73 harboring G54W mutation in Cyp51A protein infected in CD1 mouse assessed as increase in mouse survival rate administered orally qd for 14 days measured on day 15 post fungal infection; format: functional; in short: as §3
[34] = test system: Aspergillus fumigatus; experiment: Antifungal activity against Aspergillus fumigatus isolate V28-77 harboring M220I mutation in Cyp51A protein infected in CD1 mouse assessed as 50% effective pharmacodynamic index administered orally qd for 14 days measured post last dose; format: functional
In short: (§4)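 EI50 came from fitting a variable-slope Hill equation to AUC0–24/MIC ratio versus 14-day survival. AUCs were taken from the PK study in wild-type-infected mice at each dose (1-64 mg/kg oral, once daily). Ratios were log10-transformed before analysis.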

[35] = test system: Aspergillus fumigatus; experiment: Antifungal activity against Aspergillus fumigatus isolate V52-35 harboring TR L98H mutation in Cyp51A protein infected in CD1 mouse assessed as 50% effective pharmacodynamic index administered orally qd for 14 days measured post last dose; format: functional; in short: as §4

## C[C@@H]1[C@H](O)[C@@H](C)/C=C/C=C/C=C/C=C/C=C/C=C/C=C/[C@H](O[C@@H]2O[C@H](C)[C@@H](O)[C@H](N)[C@@H]2O)C[C@@H]2O[C@](O)(C[C@@H](O)C[C@@H](O)[C@H](O)CC[C@@H](O)C[C@@H](O)CC(=O)O[C@H]1C)C[C@H](O)[C@H]2C(=O)O [AMPHOTERICIN B]
[1]
  MIC: 0.5 µg/mL (≈ 0.541 µM)
[2]
  MIC: 0.5 µg/mL (≈ 0.541 µM)
[3]
  MIC: 0.5 µg/mL (≈ 0.541 µM)
[4]
  MIC: 0.5 µg/mL (≈ 0.541 µM)

## CC[C@H](C)C[C@H](C)CCCCCCCCC(=O)N[C@H]1C[C@@H](O)[C@@H](NCCN)NC(=O)[C@@H]2[C@@H](O)CCN2C(=O)[C@H]([C@H](O)CCN)NC(=O)[C@H]([C@H](O)[C@@H](O)c2ccc(O)cc2)NC(=O)[C@@H]2C[C@@H](O)CN2C(=O)[C@H]([C@@H](C)O)NC1=O [CASPOFUNGIN]
[1]; read-out: MEC
  minimal effective concentration: 0.25 µg/mL
[2]; read-out: MEC
  minimal effective concentration: 0.25 µg/mL
[3]; read-out: MEC
  minimal effective concentration: 0.25 µg/mL
[4]; read-out: MEC
  minimal effective concentration: 0.25 µg/mL

## CCC(C)n1ncn(-c2ccc(N3CCN(c4ccc(OCC5COC(Cn6cncn6)(c6ccc(Cl)cc6Cl)O5)cc4)CC3)cc2)c1=O (configuration not stated) [ITRACONAZOLE]
[1]
  MIC: 0.125 µg/mL (≈ 0.177 µM)
[2]
  MIC: > 16 µg/mL
[3]
  MIC: > 16 µg/mL
[4]
  MIC: > 16 µg/mL

## CC[C@@H]([C@H](C)O)n1ncn(-c2ccc(N3CCN(c4ccc(OC[C@@H]5CO[C@@](Cn6cncn6)(c6ccc(F)cc6F)C5)cc4)CC3)cc2)c1=O [POSACONAZOLE]
[1]
  MIC: 0.031 µg/mL (≈ 0.0442 µM)
[2]
  MIC: 0.5 µg/mL (≈ 0.713 µM)
[3]
  MIC: 0.5 µg/mL (≈ 0.713 µM)
[4]
  MIC: > 16 µg/mL
[5]
  AUC at 24 h: 10.2 µg·h/mL
[6]
  AUC at 24 h: 45.1 µg·h/mL
[7]
  AUC at 24 h: 159 µg·h/mL
[8]
  AUC at 24 h: 297 µg·h/mL
[9]
  AUC: 10.2 kg·h/L
[10]
  AUC: 11.3 kg·h/L
[11]
  AUC: 9.96 kg·h/L
[12]
  AUC: 4.64 kg·h/L
[13]
  CL/F: 1.67 mL/min/kg
[14]
  CL/F: 1.5 mL/min/kg
[15]
  CL/F: 1.67 mL/min/kg
[16]
  CL/F: 3.67 mL/min/kg
[17]
  concentration: 110 ng/mL
[18]
  concentration: 940 ng/mL
[19]
  concentration: 2700 ng/mL
[20]
  concentration: 9330 ng/mL
[21]
  Cmax: 980 ng/mL
[22]
  Cmax: 3110 ng/mL
[23]
  Cmax: 9030 ng/mL
[24]
  Cmax: 17800 ng/mL
[25]
  Tmax: 4 h
[26]
  Tmax: 2 h
[27]
  Tmax: 8 h
[28]
  Tmax: 8 h
[29]
  RatioAUC/MIC: 1000
[30]
  Activity: Dose-dependent effect
[31]
  Activity: Dose-dependent effect
[32]
  Activity: Dose-dependent effect
[33]
  Activity: Dose-dependent effect
[33]; isolate V59-73, po
  ED50: 29 mg/kg
[34]
  Activity: 321
[35]
  Activity: 321

## C[C@@H](c1ncncc1F)[C@](O)(Cn1cncn1)c1ccc(F)cc1F [VORICONAZOLE]
[1]
  MIC: 0.25 µg/mL (≈ 0.716 µM)
[2]
  MIC: 0.25 µg/mL (≈ 0.716 µM)
[3]
  MIC: 2 µg/mL (≈ 5.73 µM)
[4]
  MIC: 0.125 µg/mL (≈ 0.358 µM)
